From PubChem BioAssay
Shown are actives, neighbours in structure and some others; about 1.6% of the full set was active somewhere.
KLK7 zymogen act: proKLK7 (human) activation, primary screen; P49862; purified proKLK7, EDANS-DABCYL substrate fluorescence; 100% is mature enzyme control, 0% vehicle; activation, % at 7 µM; actives 0.9% (n = 370,000); AID 652039;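 active means activation above the mean of all tested compounds plus 3 SD, computed per campaign excluding outliers beyond control limits, cut at about 13% in these data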
procasp7 counter: activates human procaspase-7, counter-screen for procaspase-3 activators. recombinant procaspase-7, Ac-DEVD-pNA absorbance 405 nm; D23A/D198A/D206A triple mutant, cannot self-cleave; scale: DMSO 0, 5 µM enzyme 100. activation, % at 8.5 µM. actives 0.093% (n = 330,000). P55210;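 active means percent activation above the screen-wide mean plus 3 SD, cut at about 25% in these data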
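Assay system: Uncleavable procaspase-7 mutant enzyme; Input: 2 µM procaspase-7 mutant as dispensed; Also added: DEVD-pNA substrate; Medium: Zinc-free HEPES pH 7.4 with 300 mM NaCl, 0.01% Triton X-100; Timing: 1 h compound preincubation, 2 h substrate cleavage, 25 °C; Measured by: Epi-absorbance of released pNA at 405 nm, two timepoints.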
procasp3 activ: activates human procaspase-3. P42574. recombinant procaspase-3 D3A, Ac-DEVD-pNA absorbance 405 nm. activation, % at 8.5 µM. actives 0.11% (n = 330,000). AID 463141;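 active means activation above the mean of all tested compounds plus 3 SD, cut at about 21% in these data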
Target sequence (P42574 whole entry D9A/D28A/D175A): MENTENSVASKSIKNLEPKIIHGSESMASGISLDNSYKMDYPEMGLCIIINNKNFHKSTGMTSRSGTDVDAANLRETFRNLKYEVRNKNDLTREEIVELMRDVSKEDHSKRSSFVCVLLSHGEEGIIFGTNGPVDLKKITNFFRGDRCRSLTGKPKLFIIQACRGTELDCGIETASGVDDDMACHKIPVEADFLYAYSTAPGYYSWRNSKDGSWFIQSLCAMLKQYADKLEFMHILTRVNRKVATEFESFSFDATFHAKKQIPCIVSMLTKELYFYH
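Test system: Procaspase-3 D3A mutant; medium: Zinc-free HEPES/NaCl buffer with 0.01% Triton X-100 at pH 7.4; reagent: DEVD-pNA substrate; doses: one concentration, 8.5 µM nominal, 0.8% DMSO; times: 1 h preincubation plus 2 h reaction at 25 °C; signal: Epi-absorbance at 405 nm of released p-nitroaniline, 0 and 120 min; replicates: singlicate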
Neddylation inh: inhibitors of human cullin neddylation | TR-FRET cullin neddylation, biochemical | AID 651699 | P61081+Q13564 | actives 0.58% (n = 360,000) | calls only at 25 µM; in the data active means inhibition above about 36%
Neddyl conf: confirmation of human cullin neddylation inhibitors. actives 13% (n = 1,800). shares compounds with Neddylation inh. TR-FRET cullin neddylation biochemical assay. calls only at 25 µM; in the data active means inhibition above about 40%;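 further: neddylation substrate is the cullin 1 ring ligase complex with SKP2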
KLK7 act conf: proKLK7 activation, confirmation. shares compounds with KLK7 zymogen act. purified proKLK7, EDANS-DABCYL substrate fluorescence; scaled: vehicle 0, mature enzyme 100. activation, % at 7 µM. actives 68% (n = 3,200);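 active means activation, as change over the incubation, above the mean of all tested compounds plus 3 SD, cut at about 13% in these data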
EDANS interfere: fluorescence interference counter-screen for KLK7 activators | shares compounds with KLK7 zymogen act | EDANS-DABCYL substrate fluorescence interference, no enzyme, 4 h; solvent 0%, active enzyme control 100% | activation, % at 7 µM | AID 686952 | actives 80% (n = 3,200);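 active means activation above the all-compound mean plus 3 SD, ignoring values outside control-based bounds, cut at about 4.8% in these data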;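 further: value is the 4 h activation minus the activation read at time zero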
A number is an active result; – = inactive; · = not tested or not shown; + = active, no number.

SMILES | KLK7 zymogen act | procasp7 counter | procasp3 activ | Neddylation inh | KLK7 act conf | EDANS interfere | others
O=c1nc2n(CCO)c3ccccc3cc-2c(=O)[nH]1 | 18 | · | · | · | 48 | 54
Cn1c(=O)c(-c2ccccc2)c(O)c2ccccc21 | – | – | – | – | · | ·
CCc1cc(=O)oc2c3c(cc(OCC(=O)NCCCOC)c12)OC(C)(C)CC3 | 19 | – | – | · | 30 | 29
CC1(C)CC(=O)C2=C(C1)OC(N)=C(C#N)C2c1cc2c(cc1[N+](=O)[O-])OCO2 (stereo not given) | 107.7 | – | – | + | 65.5 | 66.4 | Neddyl conf=–
COc1ccc(CCNC(=O)c2sc(=S)n(C)c2N)cc1 | 15 | – | – | – | 15 | 13
c1ccc(CCNc2ccc3ncc(-c4cccc5ccccc45)n3n2)nc1 | – | · | · | · | · | ·
CCN1CCN(Cc2c(O)ccc3c2O/C(=C\C=C\c2ccccc2)C3=O)CC1 | – | – | – | – | · | ·
CCCCNc1nccnc1-c1cccc(C=O)c1 | 212 | · | · | · | 299 | 289
Nc1ccc2nc(-c3ccc(Cl)cc3)[nH]c2c1 | 66.3 | – | – | · | 64.3 | 65.9
O=C1c2cccc3cccc(c23)C(=O)N1OS(=O)(=O)c1ccccc1 | 26 | – | – | – | – | –
CCCCn1nc2cc(C(=O)NCc3ccc(OC)cc3)ccc2c1OCC | – | – | – | · | · | ·
Cc1ccc2cc3cc(C(=O)NCCN4CCOCC4)oc3nc2c1 | 13.2 | – | – | + | 14.4 | 12.6 | Neddyl conf=+
O=C(c1cc2c(ccc3ccccc32)oc1=O)N1CCCC1 | 24 | – | – | · | 49 | 53
CCOC(=O)NN1C(=O)c2ccccc2NC1c1ccc(OC)cc1 (stereo not given) | 36 | – | – | · | 20 | 23
CN1CCc2c(sc(NC(=O)c3ccc(S(=O)(=O)N4CCCCCC4)cc3)c2C(N)=O)C1 | · | – | – | – | · | ·
O=C(CCNC(=O)c1ccco1)Nc1ccc(Cl)cc1F | – | – | – | – | · | ·
COc1ccc2cc(C3CC=C(CO)CN3S(=O)(=O)c3ccccc3[N+](=O)[O-])n(C(=O)OC(C)(C)C)c2c1 (stereo not given) | – | · | · | – | · | ·
COc1cc2c(cc1OC)C(C1(O)CCCCC1)NCC2 (stereo not given) | 21 | · | · | – | 14 | 14
COc1cc(-c2nnc(SCC(=O)/C(C#N)=C(\C)N)o2)cc(OC)c1OC | – | – | – | – | · | ·
CCOC(=O)C1CCCN(C(=O)Cn2nc(C)n3c(cc4c(OC)cccc43)c2=O)C1 (stereo not given) | 18 | – | – | · | – | 6.4
CCCCN(C(=O)c1cccc2c(=O)c(C)c(-c3ccccc3)oc12)c1ccccc1 | – | · | · | – | · | ·
N#Cc1ccc(-c2ccc(OCC(=O)Nc3cccnc3)cc2)cc1 | 18.0 | · | · | + | – | – | Neddyl conf=–
CCOC(=O)NN1C(=O)c2ccccc2NC1C (stereo not given) | 13 | – | – | · | 25 | 28
CC(=O)N1CCC(C(=O)Nc2ccc(S(=O)(=O)N3CCCCC3)cc2)CC1 | – | – | – | – | · | ·
COc1ccc(OC)c(/C=C/C(=O)N2CCN(S(=O)(=O)c3cc(C)ccc3C)CC2)c1 | – | – | – | · | · | ·
O=[n+]1cc(-c2cc3ccccc3o2)n([O-])c2c1CCCC2 | 14.9 | – | – | + | – | 17.8 | Neddyl conf=–
